Test results reported in ChEMBL document CHEMBL3259516, “Structure-based design and synthesis of bicyclic fused-pyridines as MEK inhibitors” (Bioorg Med Chem Lett, 2014).

Legend:
[1] = target: T1, Dual specificity mitogen-activated protein kinase kinase 1 (Homo sapiens, UniProt Q02750); test: Inhibition of MEK1 (unknown origin)
[2] = Cmax in beagle dog at 1 mg/kg, po; format: ADME, organism-based, Canis lupus familiaris; set-up: dose 1 mg/kg, route oral; conditions: in vivo
[3] = Plasma protein binding in human; format: ADME, cell-free; conditions: read-out: PPB (converted)
[4] = Oral bioavailability in beagle dog at 1 mg/kg; format: ADME, organism-based, Canis lupus familiaris; conditions: in vivo
Mus musculus = test: Toxicity in mouse xenografted with human COLO205 cells assessed as change in body weight at 3 mg/kg, po qd for 14 days; format: organism-based, COLO 205; set-up: dose 3 mg/kg, route oral; conditions: in vivo, 336 h
Outline: (§1)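 Human colorectal Colo-205 xenografts in mice; test agent given by oral gavage at 3.0 mg/kg once daily for 14 days. Tumor growth inhibition scored relative to control, and body weight followed in all animals throughout the study.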

[5] = Half life in beagle dog at 1 mg/kg, iv; format: ADME, organism-based, Canis lupus familiaris; set-up: dose 1 mg/kg, route intravenous; conditions: in vivo
[6] = Half life in beagle dog at 1 mg/kg, po; format: ADME, organism-based, Canis lupus familiaris; set-up: dose 1 mg/kg, route oral; conditions: in vivo
[7] = AUC in beagle dog at 1 mg/kg, po; format: ADME, organism-based, Canis lupus familiaris; set-up: dose 1 mg/kg, route oral; conditions: plasma
[8] = AUC in rat at 5 mg/kg, po; format: ADME, organism-based; set-up: dose 5 mg/kg, route oral; conditions: plasma
[9] = Clearance in rat liver microsomes; format: ADME; conditions: read-out: CLH
[10] = Clearance in human liver microsomes; format: ADME; conditions: read-out: CLH
[11] = Cmax in rat at 5 mg/kg, po; format: ADME, organism-based; set-up: dose 5 mg/kg, route oral; conditions: in vivo
[12] = AUC in beagle dog at 1 mg/kg, iv; format: ADME, organism-based, Canis lupus familiaris; set-up: dose 1 mg/kg, route intravenous; conditions: plasma
COLO 205 = test: Antitumor activity against human COLO205 cells xenografted in mouse assessed as tumor growth inhibition at 3 mg/kg, po qd for 14 days relative to control; format: functional; conditions: COLO 205, 336 h, read-out: TGI; outline: as §1
[13] = Inhibition of CYP450 (unknown origin) up to 50 uM; format: ADME; conditions: human
[14] = Half life in rat at 5 mg/kg, po; format: ADME, organism-based; set-up: dose 5 mg/kg, route oral; conditions: in vivo
[15] = target: T1, Dual specificity mitogen-activated protein kinase kinase 1; test: Inhibition of MEK1 in human COLO205 cells; format: cell-based, COLO 205

T1 sequence (Q02750 whole entry): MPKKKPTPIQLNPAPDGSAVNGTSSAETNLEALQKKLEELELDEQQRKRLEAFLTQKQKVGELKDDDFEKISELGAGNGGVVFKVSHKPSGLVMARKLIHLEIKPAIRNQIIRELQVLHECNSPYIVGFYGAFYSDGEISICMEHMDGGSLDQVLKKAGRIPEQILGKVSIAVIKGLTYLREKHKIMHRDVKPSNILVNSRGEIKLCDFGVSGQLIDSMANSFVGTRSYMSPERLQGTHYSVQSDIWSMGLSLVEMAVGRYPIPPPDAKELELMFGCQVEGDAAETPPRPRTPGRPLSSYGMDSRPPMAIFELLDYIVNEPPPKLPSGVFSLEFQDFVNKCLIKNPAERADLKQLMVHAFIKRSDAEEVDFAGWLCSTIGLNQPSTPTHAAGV

For `O=C(NC[C@H](O)CO)c1ncncc1Nc1ccccc1F`, which IC50 [1] is on record?
Its IC50 is greater than 1000 nM.

For `O=c1c2c(Nc3ccc(I)cc3F)cncc2cnn1C[C@H](O)CO`, which Cmax [2] is on record?
Its Cmax is 117 ng/mL.

And the fraction unbound [3]?
The fraction unbound was 0.033.

What about the bioavailability [4] of the same molecule?
The bioavailability was 43%.

And the Activity (Mus musculus)?
The Activity was “Non-toxic”.

And the half-life [5]?
The half-life was 187 min.

And the half-life [6]?
Its half-life is 293 min.

And the AUC [7]?
The AUC was 510 ng·h/mL.

What about the AUC [8] of the same molecule?
The AUC was 4890 ng·h/mL.

And the microsomal CLint [9]?
Its microsomal CLint is 2.38 µL/min/mg.

What about the microsomal CLint [10] of the same molecule?
Its microsomal CLint is 1.25 µL/min/mg.

What about the Cmax [11] of the same molecule?
The Cmax was 1080 ng/mL.

And the AUC [12]?
Its AUC is 1190 ng·h/mL.

And the inhibition in vivo at 3 mg/kg (COLO 205)?
Its inhibition in vivo at 3 mg/kg is 59.5%.

And the “inhibition (INH)” value [13]?
The value was “Not Active”.

And the half-life [14]?
The half-life was 334 min.

Which IC50 [1] does the source give for `Cn1c(=O)c(F)c(Nc2ccc(I)cc2F)c2c(=O)n(C[C@@H](O)CO)cnc21` [TAK-733] here?
Its IC50 is 1.79 nM.

And the IC50 [15]?
Its IC50 is 6.92 nM.
